Results taken from ChEMBL document CHEMBL4706641, “Novel Carboline Fungal Histone Deacetylase (HDAC) Inhibitors for Combinational Treatment of Azole-Resistant Candidiasis” (J Med Chem, 2021).
pIC50: −log10 of the molar value. Values after ≈ are worked out from the molar mass of the structure shown. Active and inactive are the calls of the source. No cut-off for these calls is given here.

What was measured:
Candida albicans [1] = test: Induction of morphological changes in Candida albicans assessed as reduction in morphological conversion from yeast to hypha forms at 32 ug/ml incubated for 3 hrs by inverse fluorescence microscopy; type: functional, organism-based; settings: dose 32.0 µg/ml
Procedure, shortened: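 Exponential-phase C. albicans were suspended in Spider medium ([…], 2% NaHCO₃, […]) at 2 × 10⁶ cells/mL. Drugs were added alone or combined, with DMSO as control. After 3 h at 37 °C, cells were imaged by inverted fluorescence microscopy. Three independent experiments were run.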

Candida albicans [2] = test: (§1) Antifungal activity against Candida albicans 0304103 infected in ICR mouse model of candidiasis assessed as reduction in fungal invasion by measuring clusters of fungal infiltration in renal pelvis/medulla at 10 mg/kg, ip dosed 24 hrs post infection and co-treated with 1 mg/kg, ip fluconazole and measured after 5 days by H and E staining based microscopical analysis; type: functional, organism-based; settings: time 5.0 day
Procedure, shortened: (§2)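 Two ICR mice per group, infected and treated as in the kidney burden model (IV 5 × 10⁵ C. albicans 0304103; IP compound 10 mg/kg, fluconazole 1 mg/kg, or combination, 5 days). Kidneys fixed in 4% paraformaldehyde, paraffin-embedded, 4 μm sections, H&E stained, examined at 40× and 200×.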

Candida albicans [3] = test: Synergistic fungicidal activity against Candida albicans 0304103 assessed as potentiation of fluconazole antifungal activity at 32 ug/ml incubated for 48 hrs in presence of 64 ug/ml fluconazole by checkerboard microdilution assay; type: functional, organism-based; settings: dose 32.0 µg/ml
Cryptococcus neoformans = test: Synergistic antifungal activity against Cryptococcus neoformans assessed as potentiation of ITC antifungal activity by measuring ITC incubated for 48 hrs in presence of fluconazole by checkerboard microdilution assay; type: functional, organism-based
Candida tropicalis = test: Synergistic antifungal activity against Candida tropicalis assessed as potentiation of VRC antifungal activity by measuring VRC incubated for 48 hrs in presence of fluconazole by checkerboard microdilution assay; type: functional, organism-based
Candida albicans [4] = test: Synergistic antifungal activity against Candida albicans 9172 incubated for 48 hrs in presence of fluconazole by microdilution assay; type: functional
Procedure, shortened: (§3)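 Checkerboard broth microdilution per CLSI M27-A3 (modified), clinical Candida isolates. Exponential cells in RPMI 1640 (MOPS-buffered) at 10³ cells/mL; fluconazole 0.25–64 μg/mL crossed with test compound 2–64 μg/mL (final). 48 h at 35 °C; OD630 read with background subtracted. MIC80 = 80% growth inhibition; FICI ≤0.5 synergy, >4 antagonism.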

Candida albicans [5] = test: Synergistic antifungal activity against Candida albicans 4108 assessed as fluconazole MIC incubated for 48 hrs in presence of fluconazole by microdilution assay (reference value: fluconazole alone MIC = >[…] ug/ml); type: functional
[Candida] auris [6] = Synergistic antifungal activity against Candida auris assessed as potentiation of VRC antifungal activity by measuring VRC incubated for 48 hrs in presence of fluconazole by checkerboard microdilution assay; type: functional, organism-based; settings: Candidozyma auris
Candida albicans [7] = test: Antifungal activity against Candida albicans 9884 incubated for 48 hrs by microdilution assay; type: functional; procedure, shortened: as §3
Candida albicans [8] = test: Antifungal activity against Candida albicans 10061 incubated for 48 hrs by microdilution assay; type: functional; procedure, shortened: as §3
Candida albicans [9] = test: Antifungal activity against Candida albicans 0304103 infected in ICR mouse model of candidiasis assessed as reduction in kidney fungal burden at 10 mg/kg, ip dosed 24 hrs post infection and co-treated with 1 mg/kg, ip fluconazole and measured after 5 days; type: functional, organism-based; settings: time 5.0 day
[10] = target: T1, Protein deacetylase HDAC6 (Homo sapiens, UniProt Q9UBN7); test: Inhibition of human HDAC6 pre-incubated for 5 mins before substrate addition and measured after 30 mins by fluorescence based assay
T1 sequence (Q9UBN7 whole entry): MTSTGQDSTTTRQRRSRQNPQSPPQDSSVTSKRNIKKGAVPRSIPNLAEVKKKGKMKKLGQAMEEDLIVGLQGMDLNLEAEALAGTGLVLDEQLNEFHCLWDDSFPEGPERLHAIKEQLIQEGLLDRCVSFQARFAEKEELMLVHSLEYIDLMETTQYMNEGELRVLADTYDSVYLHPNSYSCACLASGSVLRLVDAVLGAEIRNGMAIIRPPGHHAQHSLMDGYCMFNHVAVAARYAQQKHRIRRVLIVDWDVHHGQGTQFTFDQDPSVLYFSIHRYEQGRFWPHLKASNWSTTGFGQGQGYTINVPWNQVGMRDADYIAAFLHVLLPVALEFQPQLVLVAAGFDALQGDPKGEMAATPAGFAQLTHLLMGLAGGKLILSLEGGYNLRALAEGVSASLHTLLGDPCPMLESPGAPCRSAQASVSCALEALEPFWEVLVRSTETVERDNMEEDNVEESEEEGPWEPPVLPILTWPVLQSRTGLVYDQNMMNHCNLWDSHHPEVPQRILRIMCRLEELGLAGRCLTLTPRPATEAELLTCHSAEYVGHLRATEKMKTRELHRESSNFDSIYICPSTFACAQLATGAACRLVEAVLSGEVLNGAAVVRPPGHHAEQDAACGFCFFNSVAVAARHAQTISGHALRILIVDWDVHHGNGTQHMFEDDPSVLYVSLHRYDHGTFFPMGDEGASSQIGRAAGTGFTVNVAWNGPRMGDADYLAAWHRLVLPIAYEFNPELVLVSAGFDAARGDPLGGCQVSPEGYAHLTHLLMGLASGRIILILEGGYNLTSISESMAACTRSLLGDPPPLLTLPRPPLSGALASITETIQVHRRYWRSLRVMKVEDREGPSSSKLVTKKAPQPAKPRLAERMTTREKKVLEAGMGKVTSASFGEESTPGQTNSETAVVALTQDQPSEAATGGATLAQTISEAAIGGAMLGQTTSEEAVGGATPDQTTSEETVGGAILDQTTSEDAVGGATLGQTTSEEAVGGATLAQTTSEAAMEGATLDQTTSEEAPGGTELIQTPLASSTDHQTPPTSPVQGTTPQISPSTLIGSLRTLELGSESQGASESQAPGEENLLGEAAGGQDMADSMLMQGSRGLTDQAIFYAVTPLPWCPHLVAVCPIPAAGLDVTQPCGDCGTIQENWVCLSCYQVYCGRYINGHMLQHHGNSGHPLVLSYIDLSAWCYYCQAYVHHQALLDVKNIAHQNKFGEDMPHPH

[Candida] auris [11] = Synergistic antifungal activity against Candida auris assessed as potentiation of ITC antifungal activity by measuring ITC incubated for 48 hrs in presence of fluconazole by checkerboard microdilution assay; type: functional, organism-based; settings: Candidozyma auris
Candida albicans [12] = test: Synergistic antifungal activity against Candida albicans 0304103 at 32 ug/ml incubated for 48 hrs in presence of 32 ug/ml fluconazole by microdilution assay; type: functional, organism-based; settings: dose 32.0 µg/ml
Nakaseomyces glabratus = test: Synergistic antifungal activity against Candida glabrata assessed as potentiation of ITC antifungal activity by measuring ITC incubated for 48 hrs in presence of fluconazole by checkerboard microdilution assay; type: functional, organism-based
Candida albicans [13] = test: as §1, with “pelvis” for “pelvis/medulla”, “infection” for “infection and co-treated with 1 mg/kg, ip fluconazole”; type: functional, organism-based; settings: time 5.0 day; procedure, shortened: as §2
Candida albicans [14] = test: Synergistic antifungal activity against Candida albicans 9172 assessed as potentiation of fluconazole antifungal activity by measuring FICI incubated for 48 hrs in presence of fluconazole by checkerboard microdilution assay; type: functional
Procedure, shortened: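 Checkerboard broth microdilution per CLSI M27-A3 (modified), clinical Candida isolates. 48 h at 35 °C; OD630 read with background subtracted. MIC80 = 80% growth inhibition; FICI ≤0.5 synergy, >4 antagonism.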

O=C(Cc1ccc(OCCCn2c3c(c4cccc(Cl)c42)CCNC3)cc1)NO
Activity (Candida albicans [1]): inactive | Activity (Candida albicans [2]): Active | Activity (Candida albicans [3]): Active | Activity (Cryptococcus neoformans): inactive | Activity (Candida tropicalis): Active | MIC80 (Candida albicans [4]): 2 µg/mL | MIC80 (Candida albicans [5]): 0.25 µg/mL | Activity ([Candida] auris [6]): Active | MIC80 (Candida albicans [7]): 64 µg/mL (≈ 155 µM) | MIC80 (Candida albicans [8]): > 64 µg/mL | Activity (Candida albicans [9]): Active | pIC50 [10]: 6.34 | Activity ([Candida] auris [11]): Active | Activity (Candida albicans [12]): Active | Activity (Nakaseomyces glabratus): Active | Activity (Candida albicans [13]): inactive | fractional inhibitory concentration index (FICI) (Candida albicans [14]): 0.039
